In ChEMBL document CHEMBL1157556, “Synthesis and biological screening of a combinatorial library of beta-chlorovinyl chalcones as anticancer, anti-inflammatory and antimicrobial agents” (Bioorg Med Chem, 2010):
≈ marks a conversion by molar mass, not a printed value.

Legend:
Penicillium chrysogenum = assay: Antifungal activity against Penicillium chrysogenum MTCC 1996 at 100 ug/ml after 48 hrs agar diffusion method; format: functional; details: MTCC 1996, 48 h, read-out: IZ
Outline: (§1)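 Fungal spore suspensions in sterile distilled water adjusted to 10⁶ cfu/mL; 0.1 mL spread on Sabouraud dextrose agar. Wells of 6 mm filled with 0.1 mL compound dilution in DMSO. DMSO (1%) control; nystatin (30 µg/mL) reference. Duplicate plates incubated at 28 °C for 48 h. Activity read as inhibition zone diameter in mm.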

THP-1 [1] = assay: Antiinflammatory activity in human THP1 cells assessed as inhibition of LPS-induced TNFalpha release at 10 uM after 24 hrs by ELISA; format: functional; details: THP-1, 24 h
Outline: (§2)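 THP-1 cells grown in RPMI 1640 with 10% FBS, penicillin and streptomycin, then PMA-differentiated. Compounds in 0.5% DMSO preincubated 30 min at 37 °C before LPS (E. coli 0127:B8) stimulation. TNF-α and IL-6 release measured by kit per the manufacturer (BD Biosciences). Percent inhibition calculated relative to control. Dexamethasone 1 µM as reference.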

Klebsiella pneumoniae [2] = assay: Antibacterial activity against Klebsiella pneumoniae NCIM 2957 at 50 ug/ml after 24 hrs agar diffusion method; format: functional; details: NCIM 2957, 24 h, read-out: IZ
Outline: (§3)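 Agar well diffusion on Mueller Hinton agar seeded with 0.1 mL of a 10⁵ cfu/mL suspension in 0.85% saline. Compounds dissolved in DMSO, final concentrations 25–250 µg/mL, 0.1 mL loaded per 6 mm well. DMSO (1%) control; tetracycline (10 µg/mL) reference. Duplicate plates incubated 24 h at 37 °C. Inhibition zone read in mm. MIC taken as lowest concentration giving complete growth inhibition.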

Staphylococcus aureus [3] = assay: Antibacterial activity against Staphylococcus aureus MTCC 96 after 24 hrs; format: functional; details: MTCC 96, 24 h; outline: as §3
THP-1 [4] = assay: Cytotoxicity against human THP1 cells assessed as CCK8 release at 10 uM after 24 hrs by ELISA; format: cell-based; details: thp-1, 24 h
Outline: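 Same THP-1 cytokine-assay cells, with compounds in 0.5% DMSO and LPS stimulation, were scored in parallel for cytotoxicity by CCK-8.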

PANC-1 = assay: Anticancer activity against human PANC1 cells at 10 uM after 48 hrs by propidium iodide fluorescence assay; format: functional
Outline: (§4)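 Propidium iodide DNA-fluorescence assay. Seeding 3000–7500 cells/well, 24 h recovery at 37 °C in 5% CO₂. Compounds in 0.1% DMSO added to triplicate wells at 10 µM. Flavopiridol 700 nM and gemcitabine 500 nM as reference inhibitors. Plates frozen at −80 °C for 24 h, thawed to room temperature, fluorescence read at excitation 530 nm and emission 620 nm. Percent cytotoxicity calculated.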

Trichoderma viride = assay: Antifungal activity against Trichoderma viride MTCC 167 at 100 ug/ml after 48 hrs agar diffusion method; format: functional; details: MTCC 167, 48 h, read-out: IZ; outline: as §1
Candida albicans = assay: Antifungal activity against Candida albicans MTCC 227 at 100 ug/ml after 48 hrs agar diffusion method; format: functional; details: MTCC 227, 48 h, read-out: IZ; outline: as §1
Calu-1 = assay: Anticancer activity against human Calu1 cells at 10 uM after 48 hrs by propidium iodide fluorescence assay; format: functional; outline: as §4
HCT-116 = assay: Anticancer activity against human HCT116 cells at 10 uM after 48 hrs by propidium iodide fluorescence assay; format: functional; outline: as §4
Aspergillus flavus = assay: Antifungal activity against Aspergillus flavus MTCC 2501 at 100 ug/ml after 48 hrs agar diffusion method; format: functional; details: MTCC 2501, 48 h, read-out: IZ; outline: as §1
Bacillus subtilis [5] = assay: Antibacterial activity against Bacillus subtilis MTCC 1789 after 24 hrs; format: functional; details: MTCC 1789, 24 h; outline: as §3
THP-1 [6] = assay: Antiinflammatory activity in human THP1 cells assessed as inhibition of LPS-induced IL6 release at 10 uM after 24 hrs by ELISA; format: functional; details: THP-1, 24 h; outline: as §2
Escherichia coli [7] = assay: Antibacterial activity against Escherichia coli MTCC 1650 after 24 hrs; format: functional; details: MTCC 1650, 24 h; outline: as §3
Proteus vulgaris [8] = assay: Antibacterial activity against Proteus vulgaris MTCC 1771 after 24 hrs; format: functional; details: MTCC 1771, 24 h; outline: as §3
Klebsiella pneumoniae [9] = assay: Antibacterial activity against Klebsiella pneumoniae NCIM 2957 after 24 hrs; format: functional; details: NCIM 2957, 24 h; outline: as §3
ACHN = assay: Anticancer activity against human ACHN cells at 10 uM after 48 hrs by propidium iodide fluorescence assay; format: functional; outline: as §4
NCI-H460 = assay: Anticancer activity against human H460 cells at 10 uM after 48 hrs by propidium iodide fluorescence assay; format: functional; outline: as §4
Aspergillus niger = assay: Antifungal activity against Aspergillus niger MTCC 1781 at 100 ug/ml after 48 hrs agar diffusion method; format: functional; details: MTCC 1781, 48 h, read-out: IZ; outline: as §1
Proteus vulgaris [10] = assay: Antibacterial activity against Proteus vulgaris MTCC 1771 at 50 ug/ml after 24 hrs agar diffusion method; format: functional; details: MTCC 1771, 24 h, read-out: IZ; outline: as §3
Escherichia coli [11] = assay: Antibacterial activity against Escherichia coli MTCC 1650 at 50 ug/ml after 24 hrs agar diffusion method; format: functional; details: MTCC 1650, 24 h, read-out: IZ; outline: as §3
Bacillus subtilis [12] = assay: Antibacterial activity against Bacillus subtilis MTCC 1789 at 50 ug/ml after 24 hrs agar diffusion method; format: functional; details: MTCC 1789, 24 h, read-out: IZ; outline: as §3
Staphylococcus aureus [13] = assay: Antibacterial activity against Staphylococcus aureus MTCC 96 at 50 ug/ml after 24 hrs agar diffusion method; format: functional; details: MTCC 96, 24 h, read-out: IZ; outline: as §3

MIC (Staphylococcus aureus [3]) [mg/L] | MIC (Bacillus subtilis [5]) [mg/L] | MIC (Escherichia coli [7]) [mg/L] | MIC (Proteus vulgaris [8]) [mg/L] | MIC (Klebsiella pneumoniae [9]) [mg/L] | SMILES | zone of inhibition at 100 µg/mL (Penicillium chrysogenum) [mm] | inhibition at 10 µM (THP-1 [1]) [%] | zone of inhibition at 50 µg/mL (Klebsiella pneumoniae [2]) [mm] | Activity (THP-1 [4]) [%] | Activity (PANC-1) [%] | zone of inhibition at 100 µg/mL (Trichoderma viride) [mm] | Activity (Calu-1) [%] | Activity (HCT-116) [%] | zone of inhibition at 100 µg/mL (Aspergillus flavus) [mm] | inhibition at 10 µM (THP-1 [6]) [%] | Activity (ACHN) [%] | Activity (NCI-H460) [%] | zone of inhibition at 100 µg/mL (Aspergillus niger) [mm] | zone of inhibition at 50 µg/mL (Proteus vulgaris [10]) [mm] | zone of inhibition at 50 µg/mL (Escherichia coli [11]) [mm] | other results
50 (≈ 150 µM) | 50 (≈ 150 µM) | 50 (≈ 150 µM) | 50 (≈ 150 µM) | 50 (≈ 150 µM) | COc1ccc(C(=O)/C=C/C=C(\Cl)c2ccc(Cl)cc2)cc1 | 12 | 67 | 10 | 28 | 30 | 12 | 32 | 29 | 12 | 95 | 35 | 33 | 13 | – | – | zone of inhibition at 100 µg/mL (Candida albicans): 10 mm
50 (≈ 129 µM) | 50 (≈ 129 µM) | 50 (≈ 129 µM) | 50 (≈ 129 µM) | 50 (≈ 129 µM) | COc1ccc(C(=O)/C=C/C=C(\Cl)c2ccc(OC)cc2OC)c(OC)c1 | – | 0 | – | 0 | 23 | – | 24 | 29 | – | 27 | 26 | 18 | 13 | 13 | – | –
50 (≈ 144 µM) | 50 (≈ 144 µM) | 50 (≈ 144 µM) | 50 (≈ 144 µM) | 50 (≈ 144 µM) | COc1ccc(C(=O)/C=C/C=C(\Cl)c2ccc(F)cc2)c(OC)c1 | – | 0 | – | 0 | 23 | – | 36 | 14 | 10 | 44 | 30 | 26 | – | 16 | 11 | zone of inhibition at 50 µg/mL (Bacillus subtilis [12]): 10 mm
50 (≈ 152 µM) | 50 (≈ 152 µM) | 50 (≈ 152 µM) | 50 (≈ 152 µM) | 50 (≈ 152 µM) | COc1ccc(C(=O)/C=C/C=C(\Cl)c2ccc(OC)cc2)cc1 | 15 | 2 | 12 | 0 | 16 | 14 | 38 | 16 | 14 | 11 | 28 | 19 | 14 | – | 17 | zone of inhibition at 50 µg/mL (Staphylococcus aureus [13]): 12 mm; zone of inhibition at 100 µg/mL (Candida albicans): 11 mm
50 (≈ 158 µM) | 50 (≈ 158 µM) | 50 (≈ 158 µM) | 50 (≈ 158 µM) | 50 (≈ 158 µM) | COc1ccc(C(=O)/C=C/C=C(\Cl)c2ccc(F)cc2)cc1 | 15 | 0 | 15 | 2 | 1 | 14 | 0 | 0 | 15 | 6 | 17 | 14 | 8 | 16 | 11 | zone of inhibition at 50 µg/mL (Staphylococcus aureus [13]): 16 mm; zone of inhibition at 100 µg/mL (Candida albicans): 8 mm; zone of inhibition at 50 µg/mL (Bacillus subtilis [12]): 15 mm
50 (≈ 150 µM) | 50 (≈ 150 µM) | 50 (≈ 150 µM) | 50 (≈ 150 µM) | 50 (≈ 150 µM) | COc1ccc(C(=O)/C=C/C=C(\Cl)c2cccc(Cl)c2)cc1 | – | 1 | 17 | 35 | 18 | 11 | 20 | 31 | 8 | 3 | 22 | 26 | – | 15 | 10 | zone of inhibition at 50 µg/mL (Staphylococcus aureus [13]): 13 mm; zone of inhibition at 50 µg/mL (Bacillus subtilis [12]): 15 mm
